Measurements reported in ChEMBL document CHEMBL4513216, “Probing the Open Global Health Chemical Diversity Library for Multistage-Active Starting Points for Next-Generation Antimalarials” (ACS Infect Dis, 2020).

Test: Toxicity liver stage against HepG2, at 10uM
Assay type: cell-based
Design: test concentration 10 uM, cell line HepG2-A16-CD81EGFP
Conditions: human, HepG2-A16-CD81EGFP cells; read-out: INHIBITION
Outline: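 Uninfected HepG2-A16-CD81EGFP cells, 3 × 10^3 per well, 1536-well, plated on prespotted compound at 10 μM final, parasite-free screening media added to match infected plates; puromycin 10 μM positive, DMSO 0.5% negative; run in parallel with 48 h PbLuc assay at 37 °C, 5% CO2; viability by CellTiter-Glo luminescence, normalized to controls.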

| SMILES | cytotoxicity at 10 µM [%] |
| --- | --- |
| Cc1ccccc1Cc1cnc(NC(=O)C2CNC(=O)N2)s1 (stereo not given) | -3.37 |
| CC(=O)N1CCC2(C1)CN(S(=O)(=O)c1ccccc1)C2 | 3.82 |
| Cc1noc(C)c1CN1CCc2ncnc(-c3ccoc3)c2CC1 | -92 |
| COC(=O)c1ccc(F)c(S(=O)(=O)Nc2ccc(C(N)=O)cc2)c1 | 3.63 |
| CN(C)CC1CSCCCN1C(=O)c1cccc(C(F)(F)F)c1 (stereo not given) | -5.03 |
| Cc1cc(C)nc(N2CCCC(C(=O)Nc3n[nH]c(C(C)C)n3)C2)n1 (stereo not given) | 8.04 |
| COc1ccc(C(=O)CCc2nc(C3CC3)no2)cc1F | -2.89 |
| CN(C)c1ccc(C(=O)N2CCN(c3cnccn3)CC2)cn1 | -4.98 |
| NC(=O)c1cccc(CC2CCN(C(=O)Cn3cnnn3)C2)c1 (stereo not given) | 0.557 |
| O=C(c1cnccn1)N1CCOC2(CCCN(c3ncccc3F)C2)C1 (stereo not given) | 0.199 |
| O=c1[nH]nc2c(S(=O)(=O)N3CCOCC3)cccn12 | -1.7 |
| Cc1nn(C)c(C)c1CN(C)C(=O)c1cc(C(F)(F)F)n(C)n1 | -0.65 |
| Cc1nnc(CN(C)S(=O)(=O)c2ccc(Br)cc2Cl)n1C | 12.6 |
| Fc1ccc(Sc2ccccc2CNC2=NCCN2)cc1 | 18.9 |
| O=C(O)c1nnn(-c2cccc(C(F)(F)F)c2)c1C1CC1 | -2.02 |
| Cc1nc(CN2C(=O)CC[C@@H]3[C@H]2CCN3C(=O)C2CCOCC2)cs1 | -81.3 |
| CC(C)(C)NC(=O)NC(=O)CN1C=Nc2ccccc2S1(=O)=O | -8.68 |
| Cc1ccccc1C(=O)N1CCCn2cnc(CN3CCCC3=O)c2C1 | 10.2 |
| Cc1cc(CNC(=O)N2CCOC(c3ccccc3Cl)C2)no1 (stereo not given) | 0.658 |
| Cc1nc(C2CCCN(C(=O)CCCOc3cccc(F)c3)C2)no1 (stereo not given) | 9.91 |
| Cc1nn(C)c(C)c1C1CCCN1C(=O)c1ccc(C(N)=O)s1 (stereo not given) | -1.52 |
| CC(C)NC(=O)CC(C)NCc1cc(Cl)ccc1F (stereo not given) | -40 |

| SMILES | cytotoxicity at 10 µM [%] |
| --- | --- |
| COc1ccccc1N1CCN(C(=O)CSCC2CC2)C(C)C1 (stereo not given) | 4.06 |
| CN(Cc1ccsc1)C(=O)c1ccc2c(c1)NC(=O)CO2 | -12.8 |
| CCC(Nc1nc(CCN)nc2ccccc12)c1cccs1 (stereo not given) | -3.09 |
| CCS(=O)(=O)N1CCOC2(CCCN(Cc3ccccn3)C2)C1 (stereo not given) | 5.86 |
| Cc1cc(C(=O)N2C[C@@H]3[C@@H](C2)OCC(=O)N3CC2CC2)no1 | -10.4 |
| CC(C)=CCC/C(C)=C\CNCc1ccco1 | -12.6 |
| CC[C@H]1CN2CC[C@H]1C[C@@H]2CNC(=O)Nc1ccccc1 | -0.989 |
| CN(C)C(=O)c1cn[nH]c1C1CCCN1Cc1c[nH]cn1 (stereo not given) | -3.3 |
| Cc1cnn(CCC(=O)N2CCCC(c3ccn[nH]3)C2)c1 (stereo not given) | -8.25 |
| O=C(Nc1cccnc1-n1cc(Br)cn1)C1CCCC1 | -33.1 |
| Cn1cc(-c2nnc3sc(C4CC4)nn23)cn1 | -3.08 |
| Cc1cc(-c2cnc(N3CCOCC3)nc2-c2cccnc2C)on1 | -21.4 |
| COc1c(CNCCNC(=O)Cc2ccc(F)cc2)c(C)nn1C | -3.09 |
| O=C(CSC1CCc2ccccc2NC1=O)NCc1ccccc1 (stereo not given) | 6.37 |
| Cc1ccc(C(=O)N(C)CCNS(C)(=O)=O)cc1Br | -45.8 |
| O=C(O)c1cc(NS(=O)(=O)c2ccc(Cl)s2)ccc1N1CCOCC1 | -4.05 |
| Cc1cc(C(=O)N[C@H]2COC[C@@H]2N2CCOCC2)c2ccc(F)cc2n1 | -48.2 |
| CCn1c(CC2CCN(C(=O)c3cc(C(C)C)nn3C)CC2)n[nH]c1=O | -58.5 |
| CC(=O)N1CCC2(CC1)C(=O)N(c1ccc(C)nc1)CCN2CC(C)C | 22.2 |
| COCCCn1ccc(NC(=O)NCCn2ccnc2)n1 | -2.14 |
| Cc1ccc2c(n1)N(Cc1cccnc1)CCN(C(=O)C1CCC1)C2 | 13.7 |
| COCc1ncn2c1CN(C(=O)Nc1ccccc1)CC2 | 0.763 |

| SMILES | cytotoxicity at 10 µM [%] |
| --- | --- |
| COc1ccc(COCC(O)CSc2ccc(NC(C)=O)cc2)cc1 (stereo not given) | 8.22 |
| Cc1cc(C(F)(F)F)n2nc(C3CCN(S(=O)(=O)N(C)C)CC3)cc2n1 | -2.88 |
| CCCc1nnc(N(C)CC2CCCN(CC)C2)o1 (stereo not given) | -4.1 |
| Cc1ncc(C(=O)N2C[C@@H]3CC[C@H]2CN(S(=O)(=O)N(C)C)C3)c(C)n1 | 16.9 |
| CN(C)CCN1CCN(Cc2cccc(C#N)c2)Cc2cccnc21 | -1.57 |
| Cn1c(C(=O)N2CC[C@@]3(O)CCCC[C@H]3C2)cc2ccccc21 | -46.8 |
| Cc1csc(CNCc2c(C)nn(C)c2N2CCOCC2)n1 | -9.07 |
| Cc1cnc(CN(Cc2ccccc2)CC(O)c2cccs2)cn1 (stereo not given) | -15.4 |
| CC(C)COCCCNC(=O)NC(C)c1ccc(-n2cncn2)cc1 (stereo not given) | 2.42 |
| COc1ccc(-n2ncc(C(=O)NCC3COC(C)(C)O3)c2N)cc1 (stereo not given) | 3.97 |
| Cc1cc(NCCc2c(C)n[nH]c2C)nc(-c2cccnc2)n1 | -0.355 |
| COCCN1CCO[C@@H]2CN(Cc3ccccc3OC)C[C@@H]2C1 | -2.48 |
| COCCCNC(=O)Nc1cccc2c1CCN(S(C)(=O)=O)C2 | 2.87 |
| O=C([C@H]1CCCN1)N1CC2(CCNCC2)c2cc(Cl)ccc21 | 0.286 |
| CCC1CNCc2cc3c(OC)ccc(OC)c3nc2O1 (stereo not given) | -4.22 |
| CCOCc1ccccc1NC(=O)NCC(C)(O)c1cccs1 (stereo not given) | -0.966 |
| Cc1nc(C)c(C)c(NCCSc2ccccn2)n1 | -4.23 |
| Cc1cncc(C2CCCN(C(=O)c3cccn3C)C2)n1 (stereo not given) | 2.14 |
| O=C(NCCc1coc(-c2ccc(F)cc2)n1)NC1CC1 | -3.24 |
| CC(C)(C)Oc1ccccc1CNC(=O)C1CCCOC1 (stereo not given) | 0.997 |
| O=C(NCc1nnc2n1CCC2)c1cn(-c2ccccc2)nn1 | -2.4 |
| Cc1ccc(C(=O)N2CCCC(N)CC2)cc1N1CCNC1=O (stereo not given) | -4.35 |

| SMILES | cytotoxicity at 10 µM [%] |
| --- | --- |
| CC(=O)N1CCCC1C(=O)N1CCC(=Cc2cccc(F)c2)CC1 (stereo not given) | 3.5 |
| CCN1C[C@H]2[C@@H](C1)N(C(=O)Cc1ccsc1)CC[C@H]2OC | 6.8 |
| O=C(CC(F)(F)F)N1CCC2(CCCN(c3nncs3)C2)C1 (stereo not given) | -105 |
| N#Cc1ncn(Cc2c(F)cccc2Cl)n1 | -3.94 |
| OCCC1CN(c2nc(-c3ccncc3)nc3c2CCNCC3)CCO1 (stereo not given) | 5.05 |
| CC(=O)N1CCN(c2ccnc(C)n2)CC(COc2ccccc2)C1 (stereo not given) | -6.16 |
| O=S(=O)(Cc1ccc(F)cc1)NCCc1nnc2n1CCC2 | 17.2 |
| Cc1cc(C(F)(F)F)nc(CNC(=O)CCCN2CCCCC2)n1 | -53.1 |
| O=C(Cn1nnn(-c2cccs2)c1=O)NCC1CCOC1 (stereo not given) | -40.4 |
| CC(Sc1n[nH]c(-c2ccc3c(c2)CCC3)n1)C(N)=O (stereo not given) | -0.665 |
| COc1ccc(CC(=O)N2CCCC2Cn2cc(C)cn2)cc1OC (stereo not given) | -17.9 |
| CCC[C@@H]1CN(c2cncc(C(=O)N3CCOCC3)n2)C[C@H]1N(C)C | 4.63 |
| COCc1cnc2n1CCN(C(=O)c1oc3ccccc3c1C)C2C (stereo not given) | -104 |
| Cc1noc(C(C)C)c1C(=O)N1CCCN(Cc2cscn2)CC1 | -3.56 |
| Cc1ccc(N2CCCC(NCC(=O)Nc3cc(C)no3)C2)nn1 (stereo not given) | 3.61 |
| O=S(=O)(NCCSc1nccn1C1CC1)c1ccccc1 | -9.34 |
| COCCn1cc(C(=O)Nc2nc3c(s2)CCC3)c2ccccc21 | 77.9 |
| Cn1cc(CN2CC[C@@H]3[C@@H](CCC(=O)N3CCc3ccccc3)C2)cn1 | -1.45 |
| O=C(NCc1cccc(F)c1)Nc1ccn(CCN2CCOCC2)n1 | -8.45 |
| Cn1nc(CC(C)(C)C)cc1NC(=O)c1ccc(CNC(N)=O)cc1 | -1.78 |
| COC(=O)c1ncccc1N1CCC(C(O)c2ccccc2)CC1 (stereo not given) | -4.11 |
| CCNc1ccc(-c2ccnc3c2ccn3C)nn1 | -18.1 |

| SMILES | cytotoxicity at 10 µM [%] |
| --- | --- |
| CN(C)CCN(C)C(=O)Cn1cccc2cc(-c3ccc(F)cc3)nc1-2 | -24.4 |
| O=C1CC(c2ccccc2)C2(CCN(C(=O)c3cnccn3)CC2)N1 (stereo not given) | -75.1 |
| c1ccc(-c2nc(CNCCn3cccn3)cs2)cc1 | -1.56 |
| CO[C@H]1CN(Cc2cccc(C#N)c2)[C@@H]2COC[C@H]12 | -5.77 |
| COc1cccc(CC(=O)N2CCC(Cc3nnc(SC)n3C)CC2)c1 | -40.2 |
| CN(C)Cc1ccnc(NS(=O)(=O)CCc2ccccc2)c1 | -3.09 |
| CCCn1ccnc1CN1C[C@@H](CN2CCCCC2)[C@@H](CO)C1 | 0.945 |
| O=C(c1cnc(C2CC2)nc1O)N1CCN(Cc2ccccc2F)CC1 | -1.83 |
| Cc1nc(Nc2ccc(Cl)cn2)sc1C(=O)NC(C)C | 14 |
| COCCSc1ccc(-n2cccn2)nn1 | -24.6 |
| CN(C)C(=O)COCc1nn(C)c2c1CCN(Cc1ccco1)C2 | -131 |
| OCCN1CCC(F)(F)C2(CCN(c3cnccn3)C2)C1 (stereo not given) | 8.24 |
| Cc1ncc(CN(C)C(=O)Nc2cccc(C(=O)N3CCOCC3)c2)s1 | 11.6 |
| CCCN(CCc1ccccn1)C(=O)Cn1cc(C)cn1 | -9.22 |
| Cc1ncnc(NCc2cc3n(n2)CCCN(S(C)(=O)=O)C3)c1C | -8.42 |
| Cc1nnc(N2C[C@@H](OCCCn3cccn3)[C@H]3OCCC[C@H]32)s1 | -8.19 |
| CN(Cc1ccc(F)cc1)C(=O)Nc1cccnc1N1CCCC1 | -4.26 |
| CC(C)(C)NC(=O)N1CCC(Oc2ccc(C(F)(F)F)cn2)CC1 | 6.91 |
| COCCn1cnnc1C(C)NC(=O)c1[nH]c2c(C)cc(C)cc2c1C (stereo not given) | -9.11 |
| COC(=O)c1ccc(N2CCN(C(=O)C3CCC3)C(C)C2)cc1 (stereo not given) | -4.18 |
| O=C1CCC2(CCCN(C(=O)Cc3cccs3)C2)N1 (stereo not given) | 3.76 |
| CS(=O)(=O)NCC(=O)NC(Cc1ccccc1)C1CCCC1 (stereo not given) | 0.69 |
